Measurements published in ChEMBL document CHEMBL3046951, “Volatile constituents from the leaves of Callicarpa japonica Thunb. and their antibacterial activities” (2004).

How the values were obtained:
Assay type in all cases: functional
[1] = tested on: Bacillus cereus; test: Antimicrobial activity against Bacillus cereus ATCC 11778 assessed as growth inhibition rate at 4 mg/l after 72 hr by spectrophotometry; conditions: ATCC 11778, 72 h, read-out: GI
Summary of the method: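 Pure volatile compounds (purity >95%; one at 90%) were tested against B. cereus ATCC 11778. The strain was grown at 30 °C in nutrient broth for 24 h, then subcultured for 18 h. Optical density was read in a Bioscreen C every 24 h for 72 h, with 10% Tween 80 as the control.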

[2] = tested on: Salmonella typhimurium; test: Antimicrobial activity against Salmonella enterica subsp. enterica serovar Typhimurium ATCC 14028 assessed as growth inhibition rate at 4 mg/l after 72 hr by spectrophotometry; conditions: ATCC 14028, 72 h, read-out: GI
Summary of the method: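 Salmonella Typhimurium ATCC 14028 grown in nutrient broth at 30 °C, precultured 24 h, then subcultured 1:100 for 18 h before testing. Single volatile compounds (>95% pure) were added. OD was read every 24 h over 72 h in a Bioscreen C, with 10% Tween 80 as the comparison control.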

[3] = tested on: Escherichia coli; test: Antimicrobial activity against Escherichia coli O157:H7 ATCC 43894 assessed as growth inhibition rate at 4 mg/l after 72 hr by spectrophotometry; conditions: O157:H7 ATCC 43894, 72 h, read-out: GI
[4] = tested on: Staphylococcus aureus; test: Antimicrobial activity against Staphylococcus aureus ATCC 25923 assessed as growth inhibition rate at 4 mg/l after 72 hr by spectrophotometry; conditions: ATCC 25923, 72 h, read-out: GI
[5] = tested on: Listeria monocytogenes; test: Antimicrobial activity against Listeria monocytogenes ATCC 19111 assessed as growth inhibition rate at 4 mg/l after 72 hr by spectrophotometry; conditions: ATCC 19111, 72 h, read-out: GI
Summary of the method: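 L. monocytogenes was grown at 30 °C in tryptic soy broth, subcultured for 18 h, and exposed to pure volatile compounds (>95% purity). Growth was followed by Bioscreen C optical density every 24 h for 72 h against a 10% Tween 80 control.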

[6] = tested on: Vibrio parahaemolyticus; test: Antimicrobial activity against Vibrio parahaemolyticus ATCC 33844 assessed as growth inhibition rate at 4 mg/l after 72 hr by spectrophotometry; conditions: ATCC 33844, 72 h, read-out: GI

CC1=CC[C@@H]2C3C(C(C)C)CCC2(C)[C@@H]13 (stereo partly drawn) [(-)-ALPHA-COPAENE]
inhibition of growth at 4 µg/mL [1]: 5.9% | inhibition of growth at 4 µg/mL [2]: 0.1% | inhibition of growth at 4 µg/mL [3]: 0% | inhibition of growth at 4 µg/mL [4]: 5.7% | inhibition of growth at 4 µg/mL [5]: 0% | inhibition of growth at 4 µg/mL [6]: 0%
